Test results published in ChEMBL document CHEMBL2093137, “WHO-TDR NTD Screening”.
In brackets after ≈: the same amount, converted by molar mass.

How the values were obtained:
[1] = WHO-TDR: Cytotoxicity; format: toxicity, cell-based; conditions: human, MRC5 cells
Plasmodium falciparum K1 = test: WHO-TDR: Malaria; format: functional, organism-based, Homo sapiens; conditions: Erythrocyte
How it was run: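 This whole-organism screen covered 10,000 drug-likeness-filtered and reactive-group-filtered compounds from Life Chemicals. The target was the Plasmodium falciparum K1 strain in human red blood cells, and the readout was antiplasmodial IC50.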

Trypanosoma cruzi = test: WHO-TDR: Chagas disease; format: functional, organism-based, Homo sapiens; conditions: MRC5
How it was run: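 A diverse library of 10,000 compounds from Life Chemicals, filtered for drug-likeness and reactive groups, was screened against intracellular amastigotes of Trypanosoma cruzi Tulahuen CL2 beta-galactosidase strain. The parasites were grown in MRC-5SV2 human lung fibroblast host cells, and a reference drug served as positive control under previously published standard procedures. Antiparasitic potency is given as IC50.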

[2] = tested on: Trypanosoma brucei brucei; test: WHO-TDR: Human African Trypanosomiasis (HAT); format: functional, organism-based; conditions: Squib-427
How it was run: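 Screening used a 10,000-compound diverse library supplied by Life Chemicals and filtered for drug-likeness and reactive groups. Whole bloodstream-form parasites of Trypanosoma brucei Squib 427 strain were assayed according to previously published standard procedures, with reference drugs as positive controls. The reported measure is IC50, reflecting antiparasitic potency.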

Leishmania infantum = test: WHO-TDR: Leishmaniasis; format: functional, organism-based, Mus musculus; conditions: Macrophage
How it was run: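 The screened collection came from Life Chemicals: 10,000 diverse compounds selected after filtering for drug-likeness and reactive groups. Each was tested in a whole-organism assay against Leishmania infantum MHOM/MA(BE)/67 amastigotes inside murine peritoneal macrophages, using previously published standard procedures and a reference drug as positive control. Results are IC50 values for antiparasitic potency.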

Schistosoma mansoni = test: WHO-TDR: Schistosomiasis; format: functional; parameters: concentration or dose not given beside the values
How it was run: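 A diverse library of 10,000 compounds from Life Chemicals, filtered for drug-likeness and reactive groups, was screened against whole larval and/or adult Schistosoma mansoni worms of the Puerto Rican strain. Previously published standard procedures were followed, with a reference drug as positive control. Activity is given as percent inhibition and as IC50.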

Onchocerca ochengi = test: WHO-TDR: Onchocerciasis; format: functional; parameters: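 at 12.5 µM on microfilariae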
How it was run: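 A diverse library of 10,000 compounds from Life Chemicals, filtered for drug-likeness and reactive groups, was screened against whole microfilariae of Onchocerca ochengi or Onchocerca lienalis. These animal pathogens served as stand-ins for the human parasite. Activity is given as percent inhibition and as IC50.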

Brugia malayi = test: WHO-TDR: Lymphatic Filariasis; format: functional; parameters: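 tested at 10 µM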
How it was run: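 A diverse library of 10,000 compounds from Life Chemicals was screened against Brugia malayi microfilariae in a whole-organism assay. The library had been filtered for drug-likeness and reactive groups. Activity is given as percent inhibition and as IC50.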

Compound | IC50 [1] [µg/mL] | IC50 (Plasmodium falciparum K1) [µg/mL] | IC50 (Trypanosoma cruzi) [µg/mL] | IC50 [2] [µg/mL] | IC50 (Leishmania infantum) [µg/mL] | % Inhibition (Schistosoma mansoni) [%] | % Inhibition (Onchocerca ochengi) [%] | % Inhibition (Brugia malayi) [%]
O=S(=O)(c1cccnc1)N1CCN(c2ccc(-c3cccs3)nn2)CC1 | > 11.6 | > 11.6 | > 11.6 | > 11.6 | 0.376 (≈ 0.97 µM) | 0 | 0 | 50
COc1ccc(Cl)cc1NC(=O)CSc1ccc(NC(=O)C2CC2)nn1 | > 11.8 | > 11.8 | > 11.8 | > 11.8 | > 11.8 | 33.3 | 100 | 0
O=C(C1CCN(S(=O)(=O)c2cccs2)CC1)N(Cc1cccnc1)c1nc2c(F)cc(F)cc2s1 | > 10.9 | > 16 | 0.535 (≈ 1 µM) | > 16 | > 16 | 0 | 0 | 25
CC1(C)Cc2cccc(OCCCS(=O)(=O)NCc3cccs3)c2O1 | > 11.4 | > 11.4 | > 11.4 | > 11.4 | > 11.4 | 0 | 100 | 20
CCn1ccnc1N1CCN(CC(=O)NC2CCCCC2)CC1 | > 11.8 | > 11.8 | > 11.8 | > 11.8 | 0.381 (≈ 1.19 µM) | 0 | 0 | 0
CN(C)C(CNS(=O)(=O)c1ccc(Cl)s1)c1ccc(F)cc1 (stereo not drawn) | > 10.9 | > 10.9 | > 10.9 | 3.44 (≈ 9.49 µM) | > 10.9 | 0 | 100 | 0
C=CCn1c(Sc2nc3ccccc3o2)nc2c1c(=O)[nH]c(=O)n2C | > 10.7 | 10.7 (≈ 30 µM) | 4.04 (≈ 11.4 µM) | 0.337 (≈ 0.948 µM) | > 10.7 | 0 | 0 | 20
Cc1ccnc(Nc2ccc(NCCNC(=O)c3ccc(F)cc3Cl)nn2)c1 | > 12 | 5.9 (≈ 14.7 µM) | > 12 | 4.09 (≈ 10.2 µM) | > 12 | 0 | 100 | 25
Cc1csc(NC(=O)CSc2nc(-c3ccccc3)c(N)s2)n1 | > 10.9 | > 10.9 | 7.18 (≈ 19.8 µM) | > 10.9 | 0.352 (≈ 0.971 µM) | 0 | 50 | 33.33
Cc1ccc(S(=O)(=O)N2CCN(c3ccc(Nc4cccnc4)nn3)CC2)c(C)c1 | 0.804 (≈ 1.89 µM) | 0.716 (≈ 1.69 µM) | 3.91 (≈ 9.21 µM) | > 12.7 | > 12.7 | 0 | 100 | 0
Cc1cccc(Nc2ccc(NCCNC(=O)Nc3ccc(F)cc3)nn2)n1 | > 11.4 | 8.36 (≈ 21.9 µM) | > 11.4 | > 11.4 | > 11.4 | 0 | 100 | 0
O=C(Cc1ccc(Cl)cc1)NCCS(=O)(=O)N1CCN(Cc2ccccc2)CC1 | > 14.2 | > 14.2 | > 14.2 | > 14.2 | > 14.2 | 0 | 100 | 20
Cc1ccc(-n2ncc3c(=O)[nH]c(-n4nc(C)cc4NC(=O)C4CC4)nc32)cc1 | 0.591 (≈ 1.52 µM) | 0.637 (≈ 1.64 µM) | 0.214 (≈ 0.55 µM) | 0.378 (≈ 0.971 µM) | 0.313 (≈ 0.804 µM) | 0 | 100 | 0
COc1cccc(NC(=O)NCCNc2ccc(Nc3cc(C)ccn3)nn2)c1 | > 11.8 | 9.93 (≈ 25.2 µM) | > 11.8 | 3.82 (≈ 9.71 µM) | > 11.8 | 0 | 100 | 25
CCSc1ccccc1C(=O)Nc1nnc(Cc2cccs2)o1 | 9.48 (≈ 27.5 µM) | > 10.4 | 3.48 (≈ 10.1 µM) | 3.35 (≈ 9.71 µM) | 0.336 (≈ 0.973 µM) | 33.3 | 0 | 0
Cc1ccc(-n2ccnc2N2CCN(C(=O)/C=C\c3ccccc3)CC2)cc1 | > 12.3 | 6.82 (≈ 18.3 µM) | 3.88 (≈ 10.4 µM) | 4.07 (≈ 10.9 µM) | > 12.3 | 25 | 100 | 0
